Key:
[1] = system: Mus musculus; assay: Brain efflux index in wild type mouse assessed as transport of compound from ipsilateral cerebrum to the circulating blood across the blood-brain barrier at 10 nCi/ml, intracerebral microinjection after 30 mins; format: ADME, organism-based; details: other, 0.5 h
How it was run: (§1)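 Intracerebral microinjection under ip ketamine (100 mg/kg)/xylazine (10 mg/kg). Stereotaxic needle at 3.8 mm lateral to bregma, 2.5 mm deep, into S2 cortex. 0.2 µL [3H]-drug (10 nCi/ml) with [14C]-carboxyl-inulin (10 nCi/ml) in ECF buffer pH 7.4 given over 2 min. Ipsilateral cerebrum taken at set times, homogenised in 5% BSA and counted by scintillation. Retained/injected ratio normalised to inulin; n=3-4.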

[2] = system: Mus musculus; assay: Brain efflux index in wild-type mouse assessed as transport of compound from ipsilateral cerebrum to the circulating blood across the blood-brain barrier at 10 nCi/ml, intracerebral microinjection after 30 mins in presence 100 mM probenecid OAT inhibitor; details: other, 0.5 h
[3] = Elimination rate constant mouse brain at 10 nCi/ml
[4] = system: Mus musculus; assay: Brain efflux index in Mrp2 deficient mouse assessed as transport of compound from ipsilateral cerebrum to the circulating blood across the blood-brain barrier at 10 nCi/ml, intracerebral microinjection after 30 mins relative to wild type; details: other, 0.5 h
[5] = Drug uptake in mouse brain ipsilateral cerebrum assessed as radiolabelled compound after 30 mins at 0.1 uM, intracerebral microinjection in presence 100 mM probenecid OAT inhibitor; format: ADME, tissue-based; details: in vivo, other, 0.5 h
How it was run: (§2)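 Male C57BL/6 wild-type mice under ketamine 100 mg/kg plus xylazine 10 mg/kg i.p., on a stereotaxic frame. 0.2 µL was injected over 2 min into the S2 cortex, 3.8 mm lateral to bregma and 2.5 mm deep. Injectate: [3H]-drug plus [14C]-carboxyl-inulin, 10 nCi/ml each, in ECF buffer pH 7.4. Needle held 4 min. Ipsilateral cerebrum harvested at 30 min and counted by scintillation. Retention normalized to inulin. n=3-4.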

[6] = system: Mus musculus; assay: Brain efflux index in wild-type mouse assessed as transport of compound from ipsilateral cerebrum to the circulating blood across the blood-brain barrier at 10 nCi/ml, intracerebral microinjection after 30 mins in presence 100 mM benzylpenicillin OAT inhibitor; details: other, 0.5 h
[7] = system: Brain; assay: Efflux clearance mouse brain measured per gm of tissue at 0.3 uCi/ml by in vitro brain slice uptake technique; format: ADME
[8] = system: Mus musculus; assay: Brain efflux index in wild type mouse assessed as transport of compound from ipsilateral cerebrum to the circulating blood across the blood-brain barrier at 10 nCi/ml, intracerebral microinjection after 30 mins in presence 100 mM benzylpenicillin OAT inhibitor relative to wild type; details: other, 0.5 h
[9] = system: Mus musculus; assay: Brain efflux index in Mrp2 deficient mouse assessed as transport of compound from ipsilateral cerebrum to the circulating blood across the blood-brain barrier at 10 nCi/ml, intracerebral microinjection after 60 mins; format: ADME, organism-based; details: other, 1 h; how it was run: as §1
[10] = Drug uptake in mouse brain ipsilateral cerebrum assessed as radiolabelled compound after 30 mins at 0.1 uM, intracerebral microinjection in presence 100 mM benzylpenicillin OAT inhibitor; format: ADME, tissue-based; details: in vivo, other, 0.5 h; how it was run: as §2
[11] = Drug uptake in mouse brain ipsilateral cerebrum assessed as radiolabelled compound after 30 mins at 0.1 uM, intracerebral microinjection; format: ADME, tissue-based; details: in vivo, other, 0.5 h; how it was run: as §2
[12] = system: Mus musculus; assay: Brain efflux index in Bcrp1 deficient mouse assessed as transport of compound from ipsilateral cerebrum to the circulating blood across the blood-brain barrier at 10 nCi/ml, intracerebral microinjection after 30 mins relative to wild type; format: ADME, organism-based; details: other, 0.5 h; how it was run: as §1
[13] = Drug uptake in mouse cerebrum
[14] = system: Mus musculus; assay: Brain efflux index in wild type mouse assessed as transport of compound from ipsilateral cerebrum to the circulating blood across the blood-brain barrier at 10 nCi/ml, intracerebral microinjection after 30 mins in presence 100 mM probenecid OAT inhibitor relative to wild type; details: other, 0.5 h
[15] = system: Brain; assay: Ratio of efflux clearance to clearance in brain measured in mouse at 0.3 uCi/ml by in vitro brain slice uptake technique; format: ADME, tissue-based
[16] = system: Mus musculus; assay: Brain efflux index in Bcrp1 deficient mouse assessed as transport of compound from ipsilateral cerebrum to the circulating blood across the blood-brain barrier at 10 nCi/ml, intracerebral microinjection after 30 mins; format: ADME, organism-based; details: other, 0.5 h; how it was run: as §1
[17] = Elimination half life in mouse brain at 10 nCi/ml, icv; format: ADME, organism-based; details: icv or intrathecal, read-out: beta t1/2 (converted)
How it was run: (§3)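 Intracerebral microinjection into the S2 cortex of anaesthetized mice, 0.2 µL of [3H]-drug (10 nCi/ml) with [14C]-carboxyl-inulin in ECF buffer. Ipsilateral cerebrum radioactivity was followed over time, up to 60 min for methotrexate. Elimination rate constant keff came from regression of percent remaining versus time, and half-life from keff. n=3-4.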

[18] = system: Mus musculus; assay: Brain efflux index in wild-type mouse assessed as transport of compound from ipsilateral cerebrum to the circulating blood across the blood-brain barrier at 10 nCi/ml, intracerebral microinjection after 30 mins in presence of 1 mM unlabelled compound; details: other, 0.5 h
[19] = Drug uptake in mouse brain ipsilateral cerebrum assessed as radiolabelled compound after 30 mins at 0.1 uM, intracerebral microinjection in presence of 1 mM unlabelled compound; format: ADME, tissue-based; details: in vivo, other, 0.5 h; how it was run: as §2
[20] = Drug uptake in mouse brain ipsilateral cerebrum assessed as radiolabelled compound after 30 mins at 0.1 uM, intracerebral microinjection in presence of 50 mM unlabelled compound; format: ADME, tissue-based; details: in vivo, other, 0.5 h; how it was run: as §2
[21] = system: Mus musculus; assay: Brain efflux index in wild type mouse assessed as transport of compound from ipsilateral cerebrum to the circulating blood across the blood-brain barrier at 10 nCi/ml, intracerebral microinjection after 30 mins in presence of 1 mM unlabelled compound relative to wild type; details: other, 0.5 h
[22] = system: Mus musculus; assay: Brain efflux index in wild-type mouse assessed as transport of compound from ipsilateral cerebrum to the circulating blood across the blood-brain barrier at 10 nCi/ml, intracerebral microinjection after 30 mins in presence of 50 mM unlabelled compound; details: other, 0.5 h
[23] = system: Mus musculus; assay: Brain efflux index in wild type mouse assessed as transport of compound from ipsilateral cerebrum to the circulating blood across the blood-brain barrier at 10 nCi/ml, intracerebral microinjection after 30 mins in presence of 50 mM unlabelled compound relative to wild type; details: other, 0.5 h
[24] = system: Brain; assay: Elimination half life in mouse brain; format: ADME, tissue-based; details: in vivo; how it was run: as §3

Row | BEI [1] | BEI [2] | k el [3] | Drug uptake [5] | BEI [6] | CL [7] | BEI [8] | BEI [9] | Drug uptake [10] | Drug uptake [11] | BEI [12] | BEI [14] | BEI [16] | half-life [17] | SMILES | also measured
1 | 63.8% | 24.2% | 0.000397 s⁻¹ | 75.8% | 13.7% | 20.23 µL/min/g | 21.4% | 57.2% | 90% | 36.2% | 72.7% | 37.9% | 46.4% | 28.8 min | CN(Cc1cnc2nc(N)nc(N)c2n1)c1ccc(C(=O)N[C@@H](CCC(=O)O)C(=O)O)cc1 [METHOTREXATE] | BEI [4]: 90%; Drug uptake [13]: 3.2%; Ratio [15]: 0.05
2 | 48.9% | 27.6% | 0.000297 s⁻¹ | 72.4% | 12.2% | 11.04 µL/min/g | 25% | 58.3% | 90% | 51.1% | 89.7% | 56.5% | 43.9% | 39 min | Nc1nc2[nH]cc(CCc3ccc(C(=O)N[C@@H](CCC(=O)O)C(=O)O)cc3)c2c(=O)[nH]1 [PEMETREXED] | BEI [18]: 28.3%; Drug uptake [19]: 71.7%; Drug uptake [20]: 95.7%; BEI [21]: 57.8%; BEI [22]: 4.3%; BEI [23]: 8.8%
3 | – | – | – | – | – | – | – | – | – | – | – | – | – | – | CCCC(CCC)C(=O)O [VALPROIC ACID] | beta t1/2 [24]: 2 min

From ChEMBL document CHEMBL3526028 (Drug Metab Dispos, 2013)
